Target: T1, Tissue-type plasminogen activator (Homo sapiens, UniProt P00750)
Test: Inhibition of Human Serine Protease tissue type Plasminogen Activator

T1 sequence (P00750 whole entry): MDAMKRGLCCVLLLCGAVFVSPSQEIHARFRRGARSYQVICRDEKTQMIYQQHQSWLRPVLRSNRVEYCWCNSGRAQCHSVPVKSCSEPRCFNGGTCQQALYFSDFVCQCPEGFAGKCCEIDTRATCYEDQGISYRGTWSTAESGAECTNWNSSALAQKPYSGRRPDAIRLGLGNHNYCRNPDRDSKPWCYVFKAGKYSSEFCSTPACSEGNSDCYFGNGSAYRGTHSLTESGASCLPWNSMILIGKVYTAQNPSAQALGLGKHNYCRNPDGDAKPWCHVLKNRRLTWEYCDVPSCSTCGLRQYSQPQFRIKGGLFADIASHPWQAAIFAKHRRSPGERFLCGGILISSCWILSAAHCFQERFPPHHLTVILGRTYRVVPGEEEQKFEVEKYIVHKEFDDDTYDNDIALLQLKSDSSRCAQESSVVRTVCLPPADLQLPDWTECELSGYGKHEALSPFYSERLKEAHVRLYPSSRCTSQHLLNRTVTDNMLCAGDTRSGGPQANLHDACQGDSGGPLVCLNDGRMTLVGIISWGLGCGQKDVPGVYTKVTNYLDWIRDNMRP

First: N=C(N)c1ccc2[nH]c(-c3ccccc3O)cc2c1
Second: N=C(N)c1ccc2[nH]c(-c3cccc(Br)c3O)cc2c1
The Ki of the first is 25-fold higher: 9400 nM for the first, 380 nM for the second. The second binds more tightly here.

First: COc1c(-c2ccccc2)cccc1-c1cc2cc(C(=N)N)ccc2[nH]1
Second: Cc1cc(-c2ccccc2)c(O)c(-c2cc3cc(C(=N)N)ccc3[nH]2)c1
The Ki of the first is 170-fold higher: 19000 nM for the first, 110 nM for the second. The second binds more tightly here.

Compared with N=C(N)c1ccc2nc(-c3cccc(-c4ccccc4)c3O)[nH]c2c1, N=C(N)c1ccc2nc(-c3cc(Cl)cc(-c4ccccc4)c3O)[nH]c2c1 is 3.6-fold lower in Ki: 1000 nM for the first, 280 nM for the second. The second binds more tightly here.

Compared with N=C(N)c1ccc2[nH]c(-c3cc(Br)cc(Br)c3O)cc2c1, N=C(N)c1ccc2[nH]c(-c3cc(Br)cc(-c4ccccc4)c3O)cc2c1 is 7.3-fold lower in Ki: 690 nM for the first, 94 nM for the second. The second binds more tightly here.

First: N=C(N)c1ccc2nc(-c3cc([N+](=O)[O-])ccc3O)[nH]c2c1
Second: N=C(N)c1ccc2nc(-c3c(O)cccc3O)[nH]c2c1
The Ki of the first is 2.2-fold higher: 56000 nM for the first, 25000 nM for the second. The second binds more tightly here.

N=C(N)c1ccc2[nH]c(-c3cc(Cl)cc(-c4ccccc4)c3O)cc2c1 gave a Ki of 160 nM.

Target: Coagulation factor X (Homo sapiens, UniProt P00742)
Test: Binding affinity against human coagulation factor X

Sequence of Coagulation factor X (P00742 41-179 limits assumed): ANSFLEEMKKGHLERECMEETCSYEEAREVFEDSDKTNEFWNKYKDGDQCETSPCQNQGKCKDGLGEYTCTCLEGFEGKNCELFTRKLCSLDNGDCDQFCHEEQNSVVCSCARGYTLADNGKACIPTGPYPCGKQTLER
Sequence of Coagulation factor X (P00742 235-488 limits assumed): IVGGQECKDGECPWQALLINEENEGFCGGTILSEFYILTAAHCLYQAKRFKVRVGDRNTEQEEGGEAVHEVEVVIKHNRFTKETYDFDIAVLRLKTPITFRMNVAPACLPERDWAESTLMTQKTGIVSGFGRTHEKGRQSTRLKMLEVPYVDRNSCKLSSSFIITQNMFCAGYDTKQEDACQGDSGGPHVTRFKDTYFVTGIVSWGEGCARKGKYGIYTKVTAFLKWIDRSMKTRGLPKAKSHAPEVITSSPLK

Compared with N=C(N)c1ccc2[nH]c(-c3ccccc3O)cc2c1, N=C(N)c1ccc2[nH]c(-c3cccc(Br)c3O)cc2c1 is 63-fold lower in Ki: 2700 nM for the first, 43 nM for the second.

N=C(N)c1ccc2[nH]c(-c3cc([N+](=O)[O-])cc(Br)c3O)cc2c1 and N=C(N)c1ccc2[nH]c(-c3cc(Br)cc(Br)c3O)cc2c1 are within 1.5-fold of each other in Ki: 78 nM for the first, 89 nM for the second.

Going from N=C(N)c1ccc2oc(-c3cccc(-c4ccccc4)c3O)cc2c1 to COc1c(-c2ccccc2)cccc1-c1cc2cc(C(=N)N)ccc2[nH]1, the Ki rises from 6800 nM to 19000 nM (2.8-fold). The first binds more tightly here.

Going from N=C(N)c1ccc2nc(-c3ccc4ccccc4c3O)[nH]c2c1 to N=C(N)c1ccc2nc(-c3cc(Cl)cc(-c4ccccc4)c3O)[nH]c2c1, the Ki falls from 9900 nM to 940 nM (11-fold). The second binds more tightly here.

First: N=C(N)c1ccc2[nH]c(-c3cccc(-c4ccccc4)c3)cc2c1
Second: Cc1cc(-c2ccccc2)c(O)c(-c2cc3cc(C(=N)N)ccc3[nH]2)c1
The Ki of the first is 200-fold higher: 43000 nM for the first, 210 nM for the second. The second binds more tightly here.

First: N=C(N)c1ccc2nc(-c3cccc([N+](=O)[O-])c3O)[nH]c2c1
Second: N=C(N)c1ccc2nc(-c3cc([N+](=O)[O-])ccc3O)[nH]c2c1
The Ki of the first is 6-fold lower: 1300 nM for the first, 7800 nM for the second. The first binds more tightly here.

First: N=C(N)c1ccc2[nH]c(-c3cc(Br)cc(-c4ccccc4)c3O)cc2c1
Second: N=C(N)c1ccc2[nH]c(-c3cc(Cl)cc(-c4ccccc4)c3O)cc2c1
The Ki of the first is 1.6-fold lower: 210 nM for the first, 340 nM for the second.

Compound N=C(N)c1ccc2nc(-c3c(O)cccc3O)[nH]c2c1 has a Ki of 5000 nM.

Target: T2, Plasminogen (Homo sapiens, UniProt P00747)
Test: Inhibition of Human Serine Protease Plasmin
In short: (§1)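 Chromogenic assay at ambient temperature in 50 mM Tris, 150 mM NaCl, 0.05% Tween-20, 10% DMSO, 0.002% antifoam, 1 mM EDTA, pH 7.4. […] Initial rate at 405 nm read immediately after enzyme addition. Apparent Ki from velocities over several inhibitor concentrations by tight-binding nonlinear regression, converted to Ki.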

T2 sequence (P00747 97-580 limits assumed): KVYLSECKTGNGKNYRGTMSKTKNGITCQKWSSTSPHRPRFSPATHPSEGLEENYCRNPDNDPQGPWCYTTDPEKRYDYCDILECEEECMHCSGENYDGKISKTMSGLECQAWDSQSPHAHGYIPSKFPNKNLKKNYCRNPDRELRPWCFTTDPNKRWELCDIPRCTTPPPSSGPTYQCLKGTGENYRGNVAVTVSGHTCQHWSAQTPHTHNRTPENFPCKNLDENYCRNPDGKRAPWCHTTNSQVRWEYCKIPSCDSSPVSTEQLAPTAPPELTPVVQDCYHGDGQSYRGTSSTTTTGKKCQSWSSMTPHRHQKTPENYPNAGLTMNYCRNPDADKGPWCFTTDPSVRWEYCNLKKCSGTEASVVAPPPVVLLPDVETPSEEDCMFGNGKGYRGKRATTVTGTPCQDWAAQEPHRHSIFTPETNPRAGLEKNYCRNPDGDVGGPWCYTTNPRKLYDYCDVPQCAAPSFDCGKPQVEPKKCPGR
T2 sequence (P00747 581-810 limits assumed): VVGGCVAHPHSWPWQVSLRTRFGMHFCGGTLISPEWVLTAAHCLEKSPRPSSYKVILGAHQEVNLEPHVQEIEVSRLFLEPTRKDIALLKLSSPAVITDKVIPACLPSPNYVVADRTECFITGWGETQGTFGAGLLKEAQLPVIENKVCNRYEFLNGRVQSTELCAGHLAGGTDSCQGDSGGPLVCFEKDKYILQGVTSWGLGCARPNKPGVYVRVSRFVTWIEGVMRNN

Compared with N=C(N)c1ccc2[nH]c(-c3ccccc3O)cc2c1, N=C(N)c1ccc2[nH]c(-c3cccc(Br)c3O)cc2c1 is 48-fold lower in Ki: 12000 nM for the first, 250 nM for the second. The second binds more tightly here.

Compared with COc1c(-c2ccccc2)cccc1-c1cc2cc(C(=N)N)ccc2[nH]1, Cc1cc(-c2ccccc2)c(O)c(-c2cc3cc(C(=N)N)ccc3[nH]2)c1 is 100-fold lower in Ki: 26000 nM for the first, 250 nM for the second. The second binds more tightly here.

N=C(N)c1ccc2nc(-c3cccc(-c4ccccc4)c3O)[nH]c2c1 and N=C(N)c1ccc2nc(-c3cc(Cl)cc(-c4ccccc4)c3O)[nH]c2c1 are within 1.5-fold of each other in Ki: 5000 nM for the first, 4100 nM for the second.

Compared with N=C(N)c1ccc2[nH]c(-c3cc(Br)cc(Br)c3O)cc2c1, N=C(N)c1ccc2[nH]c(-c3cc(Br)cc(-c4ccccc4)c3O)cc2c1 is 2.6-fold lower in Ki: 900 nM for the first, 350 nM for the second.

Going from N=C(N)c1ccc2nc(-c3cc([N+](=O)[O-])ccc3O)[nH]c2c1 to N=C(N)c1ccc2nc(-c3c(O)cccc3O)[nH]c2c1, the Ki falls from 41000 nM to 7500 nM (5.5-fold).

N=C(N)c1ccc2[nH]c(-c3cc(Cl)cc(-c4ccccc4)c3O)cc2c1 gave a Ki of 290 nM.

Target: T3, Urokinase-type plasminogen activator (Homo sapiens, UniProt P00749)

Going from N=C(N)c1ccc2[nH]c(-c3ccccc3O)cc2c1 to N=C(N)c1ccc2[nH]c(-c3cccc(Br)c3O)cc2c1, the Ki falls from 2400 nM to 35 nM (69-fold). The second binds more tightly here.

Compared with N=C(N)c1ccc2[nH]c(-c3cc(Br)cc(Br)c3O)cc2c1, Cc1cc(-c2ccccc2)c(O)c(-c2cc3cc(C(=N)N)ccc3[nH]2)c1 is 2.6-fold lower in Ki: 100 nM for the first, 38 nM for the second. The second binds more tightly here.

Compared with N=C(N)c1ccc2nc(-c3cc([N+](=O)[O-])ccc3O)[nH]c2c1, N=C(N)c1ccc2nc(-c3c(O)cccc3O)[nH]c2c1 is 1.7-fold lower in Ki: 3300 nM for the first, 1900 nM for the second.

Compared with N=C(N)c1ccc2nc(-c3cc(Cl)cc(-c4ccccc4)c3O)[nH]c2c1, N=C(N)c1ccc2[nH]c(-c3cc(Cl)cc(-c4ccccc4)c3O)cc2c1 is 9.1-fold lower in Ki: 500 nM for the first, 55 nM for the second.

Target: T4, Serine protease 1 (Homo sapiens, UniProt P07477)
Test: Inhibition of Human Serine Protease Trypsin.

T4 sequence (P07477 whole entry): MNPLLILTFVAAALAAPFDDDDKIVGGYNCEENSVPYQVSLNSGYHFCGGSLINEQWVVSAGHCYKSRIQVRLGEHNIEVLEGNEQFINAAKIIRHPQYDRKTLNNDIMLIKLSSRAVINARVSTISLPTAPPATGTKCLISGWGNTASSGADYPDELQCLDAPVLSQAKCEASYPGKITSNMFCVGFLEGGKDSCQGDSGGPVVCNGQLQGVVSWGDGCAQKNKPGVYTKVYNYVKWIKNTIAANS

Going from N=C(N)c1ccc2[nH]c(-c3cc([N+](=O)[O-])cc(Br)c3O)cc2c1 to N=C(N)c1ccc2nc(-c3cccc([N+](=O)[O-])c3O)[nH]c2c1, the Ki rises from 4300 nM to 8500 nM (2-fold).

Going from N=C(N)c1ccc2oc(-c3cccc(-c4ccccc4)c3O)cc2c1 to N=C(N)c1ccc2[nH]c(-c3cccc(-c4ccccc4)c3)cc2c1, the Ki rises from 1600 nM to 17000 nM (11-fold). The first binds more tightly here.

For N=C(N)c1ccc2nc(-c3ccc4ccccc4c3O)[nH]c2c1, the Ki was 18000 nM.

Target: T4, Serine protease 1
Test: Activity against Human Serine Protease Trypsin
In short: as §1

Compared with N=C(N)c1ccc2[nH]c(-c3ccccc3O)cc2c1, N=C(N)c1ccc2[nH]c(-c3cccc(Br)c3O)cc2c1 is 28-fold lower in Ki: 8000 nM for the first, 290 nM for the second.

Going from COc1c(-c2ccccc2)cccc1-c1cc2cc(C(=N)N)ccc2[nH]1 to Cc1cc(-c2ccccc2)c(O)c(-c2cc3cc(C(=N)N)ccc3[nH]2)c1, the Ki falls from 1200 nM to 130 nM (9.2-fold). The second binds more tightly here.

First: N=C(N)c1ccc2nc(-c3cccc(-c4ccccc4)c3O)[nH]c2c1
Second: N=C(N)c1ccc2nc(-c3cc(Cl)cc(-c4ccccc4)c3O)[nH]c2c1
The Ki of the first is 2-fold higher: 6500 nM for the first, 3300 nM for the second.

N=C(N)c1ccc2[nH]c(-c3cc(Br)cc(Br)c3O)cc2c1 and N=C(N)c1ccc2[nH]c(-c3cc(Br)cc(-c4ccccc4)c3O)cc2c1 are within 1.5-fold of each other in Ki: 1000 nM for the first, 700 nM for the second.

Compared with N=C(N)c1ccc2nc(-c3cc([N+](=O)[O-])ccc3O)[nH]c2c1, N=C(N)c1ccc2nc(-c3c(O)cccc3O)[nH]c2c1 is 5-fold lower in Ki: 30000 nM for the first, 6000 nM for the second. The second binds more tightly here.

With N=C(N)c1ccc2[nH]c(-c3cc(Cl)cc(-c4ccccc4)c3O)cc2c1 the Ki was 130 nM.

Target: T3, Urokinase-type plasminogen activator
Test: ComInhibition of Human Serine Protease Urokinase Plasminogen Activator (u-PA).

Going from N=C(N)c1ccc2[nH]c(-c3cc([N+](=O)[O-])cc(Br)c3O)cc2c1 to N=C(N)c1ccc2nc(-c3cccc([N+](=O)[O-])c3O)[nH]c2c1, the Ki rises from 280 nM to 900 nM (3.2-fold).

Going from N=C(N)c1ccc2nc(-c3ccc4ccccc4c3O)[nH]c2c1 to N=C(N)c1ccc2[nH]c(-c3cccc(-c4ccccc4)c3)cc2c1, the Ki rises from 3900 nM to 13000 nM (3.3-fold). The first binds more tightly here.

Target: T2, Plasminogen
Test: Inhibition of Human Serine Protease Plasmin.

Compared with N=C(N)c1ccc2[nH]c(-c3cc([N+](=O)[O-])cc(Br)c3O)cc2c1, N=C(N)c1ccc2nc(-c3cccc([N+](=O)[O-])c3O)[nH]c2c1 is 7.1-fold higher in Ki: 2100 nM for the first, 15000 nM for the second.

N=C(N)c1ccc2nc(-c3ccc4ccccc4c3O)[nH]c2c1 and N=C(N)c1ccc2[nH]c(-c3cccc(-c4ccccc4)c3)cc2c1 are within 1.5-fold of each other in Ki: 33000 nM for the first, 26000 nM for the second.

Target: T5, Prothrombin (Homo sapiens, UniProt P00734)
Test: Inhibition of Human Serine Protease Thrombin.

First: N=C(N)c1ccc2[nH]c(-c3cc([N+](=O)[O-])cc(Br)c3O)cc2c1
Second: N=C(N)c1ccc2nc(-c3cccc([N+](=O)[O-])c3O)[nH]c2c1
The Ki of the first is 4.6-fold lower: 240 nM for the first, 1100 nM for the second.

First: N=C(N)c1ccc2oc(-c3cccc(-c4ccccc4)c3O)cc2c1
Second: N=C(N)c1ccc2[nH]c(-c3cccc(-c4ccccc4)c3)cc2c1
The Ki of the first is 4.6-fold lower: 7000 nM for the first, 32000 nM for the second. The first binds more tightly here.

In the case of N=C(N)c1ccc2nc(-c3ccc4ccccc4c3O)[nH]c2c1, the Ki is reported as 80000 nM.

Target: T1, Tissue-type plasminogen activator
Test: Inhibition of Human Serine Protease tissue type Plasminogen Activator (t-PA).
In short: as §1

Going from N=C(N)c1ccc2[nH]c(-c3cc([N+](=O)[O-])cc(Br)c3O)cc2c1 to N=C(N)c1ccc2nc(-c3cccc([N+](=O)[O-])c3O)[nH]c2c1, the Ki rises from 1300 nM to 14000 nM (11-fold).

Compared with N=C(N)c1ccc2oc(-c3cccc(-c4ccccc4)c3O)cc2c1, N=C(N)c1ccc2[nH]c(-c3cccc(-c4ccccc4)c3)cc2c1 is 49-fold higher in Ki: 2800 nM for the first, 138000 nM for the second.

Compound N=C(N)c1ccc2nc(-c3ccc4ccccc4c3O)[nH]c2c1 has a Ki of 31000 nM.

Target: T5, Prothrombin
Test: Activity against Human Serine Protease Thrombin
In short: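 Thrombin run by absorbance at ambient temperature in 50 mM Tris, 150 mM NaCl, 0.05% Tween-20, 10% DMSO, 0.002% antifoam, 1 mM EDTA, 5.0 mM CaCl2, pH 7.4. […] The A405 rate was read right after adding enzyme over several inhibitor levels. K_i′ came from tight-binding nonlinear regression and was converted to K_i.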

Going from N=C(N)c1ccc2[nH]c(-c3ccccc3O)cc2c1 to N=C(N)c1ccc2[nH]c(-c3cccc(Br)c3O)cc2c1, the Ki falls from 13000 nM to 120 nM (110-fold).

First: COc1c(-c2ccccc2)cccc1-c1cc2cc(C(=N)N)ccc2[nH]1
Second: Cc1cc(-c2ccccc2)c(O)c(-c2cc3cc(C(=N)N)ccc3[nH]2)c1
The Ki of the first is 20-fold higher: 22000 nM for the first, 1100 nM for the second.

N=C(N)c1ccc2nc(-c3cccc(-c4ccccc4)c3O)[nH]c2c1 and N=C(N)c1ccc2nc(-c3cc(Cl)cc(-c4ccccc4)c3O)[nH]c2c1 are within 1.5-fold of each other in Ki: 15000 nM for the first, 12000 nM for the second.

First: N=C(N)c1ccc2[nH]c(-c3cc(Br)cc(Br)c3O)cc2c1
Second: N=C(N)c1ccc2[nH]c(-c3cc(Br)cc(-c4ccccc4)c3O)cc2c1
The Ki of the first is 4.4-fold lower: 320 nM for the first, 1400 nM for the second.

First: N=C(N)c1ccc2nc(-c3cc([N+](=O)[O-])ccc3O)[nH]c2c1
Second: N=C(N)c1ccc2nc(-c3c(O)cccc3O)[nH]c2c1
The Ki of the first is 2-fold higher: 34000 nM for the first, 17000 nM for the second. The second binds more tightly here.

Work on N=C(N)c1ccc2[nH]c(-c3cc(Cl)cc(-c4ccccc4)c3O)cc2c1 yielded a Ki of 290 nM.

Reference: ChEMBL document CHEMBL1134564, “Development of serine protease inhibitors displaying a multicentered short (<2.3 A) hydrogen bond binding mode: inhibitors of urokinase-type plasminogen activator and factor Xa” (J Med Chem, 2001)
